Hits are enriched below; roughly 9.8% of the tested compounds scored in any of these assays.
WT yeast gro inh – growth inhibition of WT strain, primary screen, mitochondrial fusion inhibitor project, WT and mutant strains, chemical genetic; inhibition, % at 10 µM; mitochondrial fusion phenotypic screen; 190,000 tested, 2.1% active; in the data active means inhibition above about 58%; tested in S. cerevisiae
m-calpain inh – inhibitors of pig calpain II, primary screen, biochemical, fluorogenic peptide substrate, 1536-well; purified calpain II, 30 min; inhibition, % at 16 µM; 220,000 tested, 0.37% active;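 active means inhibition above about 50%, limit read from the data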
Rad51 HR inh – human RAD51 strand exchange inhibitors, primary screen, biochemical, fluorescence; 200,000 tested, 0.085% active; DNA repair protein RAD51 homolog 1 (Homo sapiens), Q06609; hRad51 DNA strand exchange, fluorescence dequenching; inhibition, % at 10 µM;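 active means inhibition above 40% at the single screening dose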;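 further: 0% = DMSO control wells and 100% = blanks with heterologous ssDNA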
Target sequence (Q06609 whole entry, looked up): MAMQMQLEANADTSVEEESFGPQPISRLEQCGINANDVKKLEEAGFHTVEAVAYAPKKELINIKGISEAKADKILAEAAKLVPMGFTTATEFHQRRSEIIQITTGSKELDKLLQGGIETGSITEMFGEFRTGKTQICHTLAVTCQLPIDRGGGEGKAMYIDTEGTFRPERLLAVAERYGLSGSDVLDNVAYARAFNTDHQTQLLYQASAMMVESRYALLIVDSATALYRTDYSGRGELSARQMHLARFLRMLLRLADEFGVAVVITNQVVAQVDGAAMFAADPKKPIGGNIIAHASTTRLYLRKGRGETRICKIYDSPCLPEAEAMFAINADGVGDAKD
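System: human Rad51 nucleoprotein filaments preassembled on unlabelled ssDNA. Reagent: labelled 47-mer dsDNA for strand exchange. Schedule: 30-min compound preincubation and 15-min exchange, both room temperature. Measured by: FRET fluorescence dequenching, excitation 485 nm, emission 520 nm. Read-out: Fluorescence-based percent inhibition, control- and blank-normalised. Benchmarks: plate controls and plate blanks.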
PMI act satM6P – human PMI activators, high substrate, primary screen, biochemical, fluorescence intensity, near-saturating mannose 6-phosphate; Mannose-6-phosphate isomerase (Homo sapiens), P34949; coupled PMI enzyme assay, resazurin fluorescence, 20 min; stronger effect = higher value; 1 = untreated enzyme, 0 = substrate-free blank; activation factor at 20 µM; 190,000 tested, 0.34% active;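 active means activation factor of 2 or more at 20 µM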
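Test system: human phosphomannose isomerase with PGI, G6PDH, diaphorase coupling enzymes / Doses: 20 µM compound, 1% DMSO / Times: enzyme reaction with compound 20 min at room temperature / Measured by: Diaphorase-driven resazurin-to-resorufin fluorescence, excitation 544, emission 590 nm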
PMI activator – activators of human PMI, primary screen, biochemical, fluorescence intensity, near-Km mannose 6-phosphate. AID 1214, 2008. purified human PMI, coupled resazurin fluorescence, 20 min; stronger effect = higher value; 1 = vehicle control, 0 substrate-free wells. 190,000 tested, 0.005% active. activation factor at 20 µM;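 active means activation factor of 2 or more at 20 µM, relative to plate controls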
L major viab – Leishmania major promastigote growth inhibition, primary screen; Leishmania major promastigotes, resazurin fluorescence viability; inhibition, % at 10 µM; 200,000 tested, 9% active; AID 1063, 2008; in the data active means inhibition above about 50%;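 further: promastigotes grown with compound for 44 hours at 28 °C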
Starred values were filed as active, the others as inactive; i = inactive; . = no result shown; ! = a repeat was not active.

SMILES	WT yeast gro inh	m-calpain inh	Rad51 HR inh	PMI act satM6P	PMI activator	L major viab
Cc1ccccc1OCCN(C#N)c1nc(N(C)C)nc(N(C)C)n1	28	28	-4	0.9	0.9	2
N#Cc1cccc(C(c2nnnn2C2CCCC2)N2CCC(Cc3ccccc3)CC2)c1 (stereo not drawn)	-5	-19	-3	0.9	0.9	65*
Cc1noc2ncnc(N3CCN(c4cccc(Cl)c4)CC3)c12	61*	-14	15	1	1	12
CC1CCC(C(=O)c2c(O)c3ccccc3oc2=O)CC1 (stereo not drawn)	12	-14	-5	1	0.9	99*
COCCn1nnnc1C(c1ccccc1)N1CCN(C)CC1 (stereo not drawn)	16	12	18	1.1	1	6
CCOC(=O)CN1C(=O)N[C@@H](CCc2ccccc2)[C@@H](C(=O)OC)[C@H]1C	.	.	53*	.	.	.
COc1ccc(Cc2n[nH]c(=S)n2C)cc1Br	-4	-24	31	1	1	-2
CCOC(=O)C1(CCOc2ccccc2)CCN(Cc2cccs2)CC1	9	11	4	1	1	43
O=C1CNC(=S)N1CCc1ccc(O)c(O)c1	.	-2	6	.	.	.
COc1ccc(C2=NN(C(=S)Nc3ccccc3)C(c3ccccc3)C2)cc1 (stereo not drawn)	41	-9	-8	0.9	1	96*
Cn1c(N)c(C(=O)COC(=O)CSc2ccccc2)c(=O)n(C)c1=O	-6	24	7	0.8	0.8	-3
COc1ccc(N(CC(=O)Nc2ccc3c(c2)OCO3)S(=O)(=O)c2ccc(C)cc2)cc1OC	2	-7	-6	1	0.9	63*
CCCCn1c(CCC)nc([N+](=O)[O-])c1Sc1ccc(Cl)cn1	17	-2	2	1	1	75*
CCCc1cc(=O)[nH]c(SCC(=O)c2ccc3c(c2)NC(=O)CO3)n1	.	-7	.	.	.	.
C/C(=N\NC(=O)c1ccc(F)cc1)c1cccc(NC(=O)c2ccco2)c1	-1	-7	5	0.9	1	67*
CC1(C(=O)N(Cc2ccccc2)Cc2ccccc2)CC1(Br)Br (stereo not drawn)	83*	35	.	0.9	0.8	6
Clc1ccc(-c2c[n+](Cc3cccc(Cl)c3)c3n2CCC3)cc1	-10	0	0	1.1	1.1	100*
O=C(NN=C(Cc1ccccc1)Cc1ccccc1)C1CC1	-15	-18	-5	0.9	0.9	4
O=C(c1ccc2c(c1)OCO2)N1CCC2(CC1)Oc1ccc(F)cc1C(=O)C21CC(c2ccccc2)=NO1 (stereo not drawn)	.	-79	4	.	.	.
Brc1ccccc1OCCCCn1cnc2ccccc21	47	20	5	1	0.9	19
Cc1ccc(N=Cc2c(O)[nH]c3ccccc23)c([N+](=O)[O-])c1	10	22	-3	1	1	-2
CCc1c(C)nc(Nc2nc(C)c3cc(OC)ccc3n2)[nH]c1=O	49	-119	11	0.9	0.9	98*
COc1cccc(OCCOCCN(C)CCO)c1	-13	16	-11	1	1	-2
Cc1cccc(N(CC(O)CON=C2c3ccccc3-c3ccccc32)S(C)(=O)=O)c1 (stereo not drawn)	63*	37	3	0.9	0.9	56*
CC(c1ccon1)N(C)C(=O)CCc1nnc(C2(c3ccc(Cl)cc3)CCC2)o1 (stereo not drawn)	14	4	-36	1	0.9	4
SMILES	WT yeast gro inh	m-calpain inh	Rad51 HR inh	PMI act satM6P	PMI activator	L major viab
COc1ccccc1C(=O)Nc1ccc(-c2nnn(CC(=O)NCc3ccco3)n2)cc1	.	-55	-9	.	.	.
CCCCSc1nnc(-c2ccccc2)c2ccccc12	82*	47	-6	0.9	0.8	7
CC(=O)Nc1ccc(Cc2nc3ccccc3[nH]2)cc1	1	-28	-4	1	1	-4
O=C(CCC(=O)N/N=C/c1cc(Cl)cc(Cl)c1O)NCc1ccccc1	-4	i	-2	0.8	0.9	-12
COc1ccc(C2=C(CN(C)C)C(c3ccccc3)c3ccccc3O2)cc1 (stereo not drawn)	43	-27	14	0.9	0.8	100*!
Cc1ccc(SCCNC(=S)Nc2cc(C)cc(C)c2)cc1	76*	52*	.	1	1	65*
COc1ccc(N2CCN(C(=O)c3ccccc3)CC2)c([N+](=O)[O-])c1	0	10	.	1	1	8
Cc1cccc(CN2C(=O)c3ccccc3Sc3ccc(C(=O)NCCN4CCOCC4)cc32)c1	-13	-93	-8	0.8	0.9	100*
CCNc1nc(NCC)nc(N/N=C/c2ccc([N+](=O)[O-])o2)n1	-2	-21	2	1.5	1.2	98*
Cc1onc(-c2c(Cl)cccc2Cl)c1C(=O)c1c[nH]c(C(=O)NCCCN2CCOCC2)c1	4	-9	-6	1	1.1	-1
c1nc(NCC2CCCO2)c2[nH]cnc2n1 (stereo not drawn)	0	.	-3	.	.	-2
COc1cc(NC(=S)NC(=O)c2ccco2)ccc1NC(=O)C(C)C	-7	7	7	1	1	86*
Cc1nn(-c2ccccc2)c(C)c1/C=N/NC(=O)c1cc(-c2ccc(Cl)s2)[nH]n1	-4	-79	6	0.9	0.8	45
CCN(CC)c1ccc(S(=O)(=O)N2CCOCC2)cc1NC(=O)CN1CCc2ccccc2C1	43	9	-40	1	0.9	17
COc1ccc(C(=O)C[n+]2cn(C(F)F)c3ccccc32)c(F)c1	70*	-8	7	1.1	1.3	2
COc1nc(Nc2ccc(C(C)C)cc2)nc(OC)n1	17	-8	-7	1	1	86*
Cc1cc(Nc2nn(C)c(N)c2C#N)ccc1F	6	-21	.	1	1	-7
O=C(NCC(c1cccnc1)N1CCN(c2ccc(F)cc2)CC1)c1cccc(Cl)c1 (stereo not drawn)	-2	-31	-2	1	1	96*
C=CCNC(=S)Nc1nc2c(cc1C(=O)OCC)CCCC2	16	0	-3	1	1	40
